For 3 compounds, inhibition of growth results are on record in ChEMBL document CHEMBL3751694, “1-Piperazinylphthalazines as potential VEGFR-2 inhibitors and anticancer agents: Synthesis and in vitro biological evaluation” (Eur J Med Chem, 2016).

The test system of the first test is CCRF-CEM. Kind of test: Growth inhibition of human CCRF-CEM cells at 10 uM after 48 hrs by SRB method. The format is functional. The note with it: read-out: GI. The method, boiled down:
(§1)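 NCI 56-line primary screen at a single 10^-5 M concentration. Cells grown in RPMI 1640 with 5% FBS and 2 mM L-glutamine, plated at 5000–40,000 cells/well, then preincubated for 24 h. Exposure was 48 h at 37 °C and 5% CO2. Adherent cells were fixed with cold TCA at 10% final, suspension cells at 16%. Staining used 0.4% SRB, read at 515 nm. Results are % growth inhibition relative to control.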
(In general: In SRB staining, fixed cells bind dye roughly in proportion to their protein.)
Consider `O=C(CN1CCN(c2nnc(-c3ccccc3)c3ccccc23)CC1)Nc1cccc(C(F)(F)F)c1`, for which the inhibition of growth at 10 µM amounted to 31%.

Test system in a further test: not listed separately
The experiment in a line: Growth inhibition of human […] cells at 10 uM after 48 hrs by SRB method. The format is functional. To be noted: read-out: GI. An outline of the steps:
as §1
`O=C(CN1CCN(c2nnc(-c3ccccc3)c3ccccc23)CC1)Nc1c(Cl)cccc1Cl`: the inhibition of growth at 10 µM was found to be 48%.
In the case of `N#Cc1ccc(NC(=O)CN2CCN(c3nnc(-c4ccccc4)c4ccccc34)CC2)cc1`, the inhibition of growth at 10 µM was found to be 39%.
Still for that read-out and setting: in the case of `O=C(CN1CCN(c2nnc(-c3ccccc3)c3ccccc23)CC1)Nc1cccc(C(F)(F)F)c1` it was 46%.

Test system in the next test: not listed separately
The experiment in a line: Growth inhibition of human OVCAR8 cells at 10 uM after 48 hrs by SRB method. Format: functional. The note with it: OVCAR-8, 48 h, read-out: GI. An outline of the steps: as §1
Regarding `O=C(CN1CCN(c2nnc(-c3ccccc3)c3ccccc23)CC1)Nc1c(Cl)cccc1Cl`, the inhibition of growth at 10 µM came out at 35%.

Test system in the next test: not listed separately
Kind of test: Growth inhibition of human PC3 cells at 10 uM after 48 hrs by SRB method. The format is functional. The note with it: PC-3, 48 h, read-out: GI. The method, boiled down: as §1
For `O=C(CN1CCN(c2nnc(-c3ccccc3)c3ccccc23)CC1)Nc1c(Cl)cccc1Cl`, the inhibition of growth at 10 µM is 34%.
The same measure, in the same setting: the same measure for `O=C(CN1CCN(c2nnc(-c3ccccc3)c3ccccc23)CC1)Nc1cccc(C(F)(F)F)c1`: 40%.

The next test deals with A549. Kind of test: Growth inhibition of human A549 cells at 10 uM after 48 hrs by SRB method. The format is functional. To be noted: A549, 48 h, read-out: GI. An outline of the steps:
as §1
On to `O=C(CN1CCN(c2nnc(-c3ccccc3)c3ccccc23)CC1)Nc1cccc(C(F)(F)F)c1`, for which the inhibition of growth at 10 µM turned out to be 34%.

Test system in a further test: not listed separately
Kind of test: Growth inhibition of human UO31 cells at 10 uM after 48 hrs by SRB method. To be noted: UO-31, 48 h, read-out: GI. The format is functional. The method, boiled down: (§2)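 NCI 56-line screen, single-dose primary assay at 10^-5 M. Cells grown in RPMI 1640 with 5% FBS and 2 mM L-glutamine, plated at 5000–40,000 cells/well and held 24 h at 37 °C, 5% CO2 before drug addition. Compound was given from DMSO stock, exposure 48 h, then TCA fixation and SRB staining with absorbance at 515 nm. % growth is taken relative to time-zero and untreated controls.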
Consider `O=C(CN1CCN(c2nnc(-c3ccccc3)c3ccccc23)CC1)Nc1c(Cl)cccc1Cl`, for which the inhibition of growth at 10 µM came to 38%.
Consider `N#Cc1ccc(NC(=O)CN2CCN(c3nnc(-c4ccccc4)c4ccccc34)CC2)cc1`, for which the inhibition of growth at 10 µM amounted to 49%.

Test system in another test: not listed separately
Kind of test: Growth inhibition of human UACC62 cells at 10 uM after 48 hrs by SRB method. Format: functional. The note with it: UACC-62, 48 h, read-out: GI. An outline of the steps: as §2
As to `N#Cc1ccc(NC(=O)CN2CCN(c3nnc(-c4ccccc4)c4ccccc34)CC2)cc1`, the inhibition of growth at 10 µM turned out to be 32%.
On the same count and under the same terms, in the case of `O=C(CN1CCN(c2nnc(-c3ccccc3)c3ccccc23)CC1)Nc1cccc(C(F)(F)F)c1` it was 41%.

A further test concerns MCF7. Kind of test: Growth inhibition of human MCF7 cells at 10 uM after 48 hrs by SRB method. To be noted: MCF7, 48 h, read-out: GI. Format: functional. The method, boiled down:
as §1
Take `N#Cc1ccc(NC(=O)CN2CCN(c3nnc(-c4ccccc4)c4ccccc34)CC2)cc1`: the inhibition of growth at 10 µM worked out at 30%.
Same read-out and setting: the same measure for `O=C(CN1CCN(c2nnc(-c3ccccc3)c3ccccc23)CC1)Nc1cccc(C(F)(F)F)c1`: 41%.

Another test deals with MDA-MB-468. The experiment in a line: Growth inhibition of human MDA-MB-468 cells at 10 uM after 48 hrs by SRB method. The format is functional. To be noted: MDA-MB-468, 48 h, read-out: GI. The method, boiled down: as §1
On to `O=C(CN1CCN(c2nnc(-c3ccccc3)c3ccccc23)CC1)Nc1c(Cl)cccc1Cl`, for which the inhibition of growth at 10 µM is 43%.
With `N#Cc1ccc(NC(=O)CN2CCN(c3nnc(-c4ccccc4)c4ccccc34)CC2)cc1`, the inhibition of growth at 10 µM was found to be 50%.
The same measure, in the same setting: the same measure for `O=C(CN1CCN(c2nnc(-c3ccccc3)c3ccccc23)CC1)Nc1cccc(C(F)(F)F)c1`: 60%.

Another test has as its system K562. The experiment in a line: Growth inhibition of human K562 cells at 10 uM after 48 hrs by SRB method. The note with it: K562, 48 h, read-out: GI. Format: functional. An outline of the steps:
as §1
`O=C(CN1CCN(c2nnc(-c3ccccc3)c3ccccc23)CC1)Nc1c(Cl)cccc1Cl`: the inhibition of growth at 10 µM came to 43%.
Take `N#Cc1ccc(NC(=O)CN2CCN(c3nnc(-c4ccccc4)c4ccccc34)CC2)cc1`: the inhibition of growth at 10 µM stood at 34%.
In the case of `O=C(CN1CCN(c2nnc(-c3ccccc3)c3ccccc23)CC1)Nc1cccc(C(F)(F)F)c1`, the inhibition of growth at 10 µM came to 38%.

Test system in the next test: not listed separately
The experiment in a line: Growth inhibition of human HL-60(TB) cells at 10 uM after 48 hrs by SRB method. The format is functional. To be noted: HL-60, 48 h, read-out: GI. The method, boiled down:
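NCI single-dose primary screen at 10^-5 M, 48 h exposure. Cells grown in RPMI 1640 with 5% FBS and 2 mM L-glutamine. Suspension cells fixed in situ with TCA (final 16%), stained with SRB, absorbance read at 515 nm. Percent growth inhibition calculated against time-zero and untreated control plates.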
Turning to `O=C(CN1CCN(c2nnc(-c3ccccc3)c3ccccc23)CC1)Nc1c(Cl)cccc1Cl`, the inhibition of growth at 10 µM came to 38%.
Still for that read-out and setting: in the case of `N#Cc1ccc(NC(=O)CN2CCN(c3nnc(-c4ccccc4)c4ccccc34)CC2)cc1` it was 30%.

Test system in another test: not listed separately
Kind of test: Growth inhibition of human COLO205 cells at 10 uM after 48 hrs by SRB method. Format: functional. To be noted: COLO 205, 48 h, read-out: GI. An outline of the steps:
as §1
As to `N#Cc1ccc(NC(=O)CN2CCN(c3nnc(-c4ccccc4)c4ccccc34)CC2)cc1`, the inhibition of growth at 10 µM worked out at 32%.

Test system in a further test: not listed separately
Kind of test: Growth inhibition of human Caki1 cells at 10 uM after 48 hrs by SRB method. The format is functional. To be noted: CAKI-1, 48 h, read-out: GI. An outline of the steps:
as §1
Turning to `N#Cc1ccc(NC(=O)CN2CCN(c3nnc(-c4ccccc4)c4ccccc34)CC2)cc1`, the inhibition of growth at 10 µM amounted to 34%.

Test system in a further test: not listed separately
The experiment in a line: Growth inhibition of human HOP92 cells at 10 uM after 48 hrs by SRB method. The format is functional. To be noted: HOP-92, 48 h, read-out: GI. An outline of the steps:
as §1
Consider `O=C(CN1CCN(c2nnc(-c3ccccc3)c3ccccc23)CC1)Nc1c(Cl)cccc1Cl`, for which the inhibition of growth at 10 µM amounted to 47%.
Take `N#Cc1ccc(NC(=O)CN2CCN(c3nnc(-c4ccccc4)c4ccccc34)CC2)cc1`: the inhibition of growth at 10 µM amounted to 40%.

A further test concerns SR. Kind of test: Growth inhibition of human SR cells at 10 uM after 48 hrs by SRB method. Format: functional. To be noted: read-out: GI. The method, boiled down: as §1
Regarding `O=C(CN1CCN(c2nnc(-c3ccccc3)c3ccccc23)CC1)Nc1c(Cl)cccc1Cl`, the inhibition of growth at 10 µM worked out at 40%.
In the case of `N#Cc1ccc(NC(=O)CN2CCN(c3nnc(-c4ccccc4)c4ccccc34)CC2)cc1`, the inhibition of growth at 10 µM was 36%.
Consider `O=C(CN1CCN(c2nnc(-c3ccccc3)c3ccccc23)CC1)Nc1cccc(C(F)(F)F)c1`, for which the inhibition of growth at 10 µM is 55%.

Test system in a further test: not listed separately
Kind of test: Growth inhibition of human UACC257 cells at 10 uM after 48 hrs by SRB method. The format is functional. The note with it: UACC-257, 48 h, read-out: GI. The method, boiled down:
as §2
For the compound `N#Cc1ccc(NC(=O)CN2CCN(c3nnc(-c4ccccc4)c4ccccc34)CC2)cc1`, the inhibition of growth at 10 µM worked out at 30%.

Test system in another test: not listed separately
Kind of test: Growth inhibition of human MOLT4 cells at 10 uM after 48 hrs by SRB method. Format: functional. The note with it: MOLT-4, 48 h, read-out: GI. An outline of the steps:
as §1
Take `O=C(CN1CCN(c2nnc(-c3ccccc3)c3ccccc23)CC1)Nc1c(Cl)cccc1Cl`: the inhibition of growth at 10 µM is 42%.
Still for that read-out and setting: in the case of `N#Cc1ccc(NC(=O)CN2CCN(c3nnc(-c4ccccc4)c4ccccc34)CC2)cc1` it was 43%; in that of `O=C(CN1CCN(c2nnc(-c3ccccc3)c3ccccc23)CC1)Nc1cccc(C(F)(F)F)c1`, 52%.

The next test concerns NCI-H226. Kind of test: Growth inhibition of human NCI-H226 cells at 10 uM after 48 hrs by SRB method. The format is functional. To be noted: NCI-H226, 48 h, read-out: GI. The method, boiled down:
as §1
For the compound `O=C(CN1CCN(c2nnc(-c3ccccc3)c3ccccc23)CC1)Nc1c(Cl)cccc1Cl`, the inhibition of growth at 10 µM turned out to be 30%.

The next test relates to NCI-H522. Kind of test: Growth inhibition of human NCI-H522 cells at 10 uM after 48 hrs by SRB method. The format is functional. The note with it: NCI-H522, 48 h, read-out: GI. An outline of the steps: as §1
Consider `O=C(CN1CCN(c2nnc(-c3ccccc3)c3ccccc23)CC1)Nc1c(Cl)cccc1Cl`, for which the inhibition of growth at 10 µM was determined as 34%.
The same measure, in the same setting: the same measure for `N#Cc1ccc(NC(=O)CN2CCN(c3nnc(-c4ccccc4)c4ccccc34)CC2)cc1`: 37%; for `O=C(CN1CCN(c2nnc(-c3ccccc3)c3ccccc23)CC1)Nc1cccc(C(F)(F)F)c1`: 53%.

For a further test, the system named is T47D. The experiment in a line: Growth inhibition of human T47D cells at 10 uM after 48 hrs by SRB method. The format is functional. The note with it: read-out: GI. The method, boiled down:
as §2
As for `O=C(CN1CCN(c2nnc(-c3ccccc3)c3ccccc23)CC1)Nc1c(Cl)cccc1Cl`, the inhibition of growth at 10 µM came out at 60%.
On to `N#Cc1ccc(NC(=O)CN2CCN(c3nnc(-c4ccccc4)c4ccccc34)CC2)cc1`, for which the inhibition of growth at 10 µM was found to be 64%.
For `O=C(CN1CCN(c2nnc(-c3ccccc3)c3ccccc23)CC1)Nc1cccc(C(F)(F)F)c1`, the inhibition of growth at 10 µM was found to be 59%.

The test system of another test is SK-MEL-5. Kind of test: Growth inhibition of human SK-MEL-5 cells at 10 uM after 48 hrs by SRB method. Format: functional. The note with it: SK-MEL-5, 48 h, read-out: GI. An outline of the steps:
as §1
With `O=C(CN1CCN(c2nnc(-c3ccccc3)c3ccccc23)CC1)Nc1c(Cl)cccc1Cl`, the inhibition of growth at 10 µM was found to be 44%.
Still for that read-out and setting: the same measure for `N#Cc1ccc(NC(=O)CN2CCN(c3nnc(-c4ccccc4)c4ccccc34)CC2)cc1`: 47%.
Regarding `O=C(CN1CCN(c2nnc(-c3ccccc3)c3ccccc23)CC1)Nc1cccc(C(F)(F)F)c1`, the inhibition of growth at 10 µM turned out to be 41%.

The test system of a further test is A498. The experiment in a line: Growth inhibition of human A498 cells at 10 uM after 48 hrs by SRB method. The format is functional. The note with it: A498, 48 h, read-out: GI. An outline of the steps: as §1
As for `N#Cc1ccc(NC(=O)CN2CCN(c3nnc(-c4ccccc4)c4ccccc34)CC2)cc1`, the inhibition of growth at 10 µM was determined as 44%.
Same read-out and setting: in the case of `O=C(CN1CCN(c2nnc(-c3ccccc3)c3ccccc23)CC1)Nc1cccc(C(F)(F)F)c1` it was 32%.
